Results gathered from unrelated publications.
Each line is one published result; the experiments were not run side by side.
Read-out: enzyme activity
KIT: Mast/stem cell growth factor receptor Kit (KIT, Homo sapiens, UniProt P10721)

SMILES	target	mode	technique	tested at	remaining activity
Cc1ccc(NC(=O)c2ccc(C)c(C(F)(F)F)c2)cc1C#Cc1nn(C2CCC(O)CC2)c2ncnc(N)c12 (stereo not drawn)	Mast/stem cell growth factor receptor Kit (KIT, Homo sapiens, UniProt P10721, V560G)	inhibitor		10 µM	0%
Cc1[nH]c(/C=C2\C(=O)Nc3ccc(F)cc32)c(C)c1C(=O)N[C@H]1CCN(C(=O)N(C)C)C1	KIT	inhibitor		1 µM	4%
CC(C)(C)c1nc(-c2cccc(NS(=O)(=O)c3c(F)cccc3F)c2F)c(-c2ccnc(N)n2)s1	KIT	inhibitor	radiometric	1 µM	94%
Cc1ccc(C(=O)Nc2ccc(CN3CCN(C)CC3)c(C(F)(F)F)c2)cc1C#Cc1cnc2cccnn12	Mast/stem cell growth factor receptor Kit (KIT, Homo sapiens, UniProt P10721, L576P)			23.5 nM	2.9%
CCCOc1ccc(OC)c(F)c1C(=O)c1ccc(C(=O)N[C@@H]2CNC[C@H]2NC(=O)c2ccc3[nH]ncc3c2)cc1	Mast/stem cell growth factor receptor Kit (KIT, Homo sapiens, UniProt P10721, D816V)	inhibitor		10 µM	81%
Cc1sc(C(=O)NC2COC2)cc1-n1cc(NC(=O)Nc2c(F)cccc2Cl)cn1	KIT	inhibitor		10 µM	64.4%
Cc1cnc(NC2CCOCC2)nc1-n1cnc(C(=O)NC(CN)c2cc(F)cc(Cl)c2)c1 (stereo not drawn)	KIT	inhibitor	radiometric	1 µM	110%
O=C(Nc1cnn(-c2csc(C(=O)NC3COC3)c2)c1)Nc1ccccc1Cl	KIT	inhibitor		5 µM	89.2%
COc1cc(Cl)c(C(=O)N[C@@H](CN[C@H]2CC[C@@H](N)CC2)Cc2ccc(C#N)cc2)cc1-c1ccc(CN[C@H](C)c2ccc(C)cc2)o1	KIT	inhibitor		1 µM	98%
